“And” between values parts separate entries of the source, which are not always exact repeats. Equal values may be shown once.
Key:
[1] = system: L1210; test: In vitro inhibition of L1210 cell proliferation.; format: functional, cell-based; conditions: Mus musculus
Outline: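 L1210 murine leukemia cells grown in RPMI 1640 with 10% fetal calf serum, 2 mM glutamine, penicillin/streptomycin, 10 mM HEPES pH 7.4. Exposed 48 h to nine serial drug dilutions in triplicate. Microculture tetrazolium assay read-out. IC50 = concentration halving optical density versus untreated controls; mean of at least 2 separate experiments.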

[2] = system: Mus musculus; test: Optimal therapeutic effect without toxicity in mice inoculated ip with P388 cells on day 0 with 12.5 mg/kg iv of compound on day 1; format: functional
[3] = system: Mus musculus; test: Optimal therapeutic effect without toxicity in mice inoculated ip with P388 cells on day 0 with 12.5 mg/kg ip of compound on day 1; format: functional; conditions: route intraperitoneal
[4] = system: Mus musculus; test: Optimal therapeutic effect without toxicity in mice inoculated ip with C38 cells on day 0 with 3.12 mg/kg iv of compound measured on day 31; format: functional, MC-38
[5] = system: Mus musculus; test: Optimal therapeutic effect without toxicity in mice inoculated ip with C38 cells on day 0 with 6.25 mg/kg iv of compound measured on day 31; format: functional, MC-38
[6] = system: Mus musculus; test: Optimal therapeutic effect without toxicity in mice inoculated ip with P388 cells on day 0 with 12.5 mg/kg iv of compound on day 1
[7] = system: Mus musculus; test: Optimal therapeutic effect without toxicity in mice inoculated ip with P388 cells on day 0 with 200 mg/kg ip of compound on day 1; format: functional; conditions: route intraperitoneal

IC50 [1] [µM] | Compound | also measured
14.1 | C=C1Oc2cc(OC)c3c(=O)c4cc5ccccc5cc4n(C)c3c2C1(C)C | 
6 | Oc1cc(O)c2c(O)c3cc4ccccc4cc3nc2c1 | 
3.2 | C=C1Oc2cc(O)c3c(O)c4cc5ccccc5cc4nc3c2C1(C)C | 
10.2 | CC1(C)C=Cc2c(cc(O)c3c(O)c4cc5ccccc5cc4nc23)O1 | 
4.9 | COc1c2c(cc3c1c(=O)c1cc4ccccc4cc1n3C)OC(C)(C)C=C2 | 
17.9 | Cn1c2cc3ccccc3cc2c(=O)c2c(O)cc3c(c21)C=CC(C)(C)O3 | 
8.5 | C=C1Oc2cc3c(c(OC)c2C1(C)C)c(=O)c1cc2ccccc2cc1n3C | 
9 | C=C1Oc2cc(O)c3c(=O)c4cc5ccccc5cc4n(C)c3c2C1(C)C | 
40.8 | COc1cc2c(c3c1c(=O)c1cc4ccccc4cc1n3C)[C@@H](O)[C@@H](O)C(C)(C)O2 | 
1.9 | COc1cc2c(c3c1c(=O)c1cc4ccccc4cc1n3C)C=CC(C)(C)O2 [BENZO[B]ACRONYCINE] | 

The remaining lines, values behind:

Compound | IC50 [1] [µM] | also measured
COc1cc2c(c3c1c(=O)c1cc4ccccc4cc1n3C)[C@@H](OC(=O)CC(C)C)[C@@H](OC(=O)CC(C)C)C(C)(C)O2 | 0.5 | 
COc1cc2c(c3c1c(=O)c1cc4ccccc4cc1n3C)[C@@H](OC(C)=O)[C@@H](OC(=O)CC(C)C)C(C)(C)O2 | 0.5 | 
CCC(=O)O[C@@H]1c2c(cc(OC)c3c(=O)c4cc5ccccc5cc4n(C)c23)OC(C)(C)[C@@H]1OC(=O)CC | 0.9 | 
COc1cc2c(c3c1c(=O)c1cc4ccccc4cc1n3C)[C@@H](O)[C@@H](OC(=O)c1ccccc1)C(C)(C)O2 | 1.7 | 
COc1cc2c(c3c1c(=O)c1cc4ccccc4cc1n3C)[C@H]1OC(=O)OC1C(C)(C)O2 (stereo partly drawn) | 0.02 | T/C (survival) [2]: 157%; T/C (survival) [3]: 327%; T/C (tumor vol) [4]: 18%
COc1cc2c(c3c1c(=O)c1cc4ccccc4cc1n3C)[C@@H](O)[C@@H](OC(=O)CC(C)C)C(C)(C)O2 | 1.9 | 
COc1cc2c(c3c1c(=O)c1cc4ccccc4cc1n3C)[C@@H](OC(C)=O)[C@@H](OC(C)=O)C(C)(C)O2 | 0.6 | T/C (tumor vol) [5]: 4%; T/C (survival) ([3]; 12.5 mg/kg): 213% and 178%
COc1cc2c(c3c1c(=O)c1cc4ccccc4cc1n3C)[C@@H](OC(C)=O)[C@@H](OC(=O)c1ccccc1)C(C)(C)O2 | 0.2 | 
COc1cc2c(c3c1c(=O)c1ccccc1n3C)[C@@H](OC(C)=O)[C@@H](OC(C)=O)C(C)(C)O2 (racemic) | 3.4 | T/C (survival) [6]: 202%; T/C (survival) [3]: 224%
COc1cc2c(c3c1c(=O)c1ccccc1n3C)C=CC(C)(C)O2 [ACRONINE] | 19.9 | T/C (survival) [7]: 125%

— ChEMBL document CHEMBL1133748, “Synthesis and cytotoxic and antitumor activity of benzo[b]pyrano[3, 2-h]acridin-7-one analogues of acronycine” (J Med Chem, 2000)
